Laboratory results: ChEMBL document CHEMBL2010643 (Bioorg Med Chem Lett, 2012)
Active and inactive are the calls of the source. The calls are words filed in the database; no cut-off is given here.

Columns and labels:
[1] = target: Ribosomal protein S6 kinase beta-1 (Homo sapiens) (UniProt P23443); assay: Inhibition of S6K1 assessed as residual activity at 1 uM relative to control
[2] = target: Dual specificity protein kinase TTK (Homo sapiens) (UniProt P33981); assay: Inhibition of TTK assessed as residual activity at 1 uM relative to control
How it was run: (§1)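 Radioactivity-based enzymatic kinase assays run across a 124-kinase profiling panel (Dundee), reporting the remaining kinase activity relative to a control.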

[3] = target: Death-associated protein kinase 1 (Homo sapiens) (UniProt P53355); assay: Inhibition of DAPK1 assessed as residual activity at 10 uM relative to control
[4] = target: Dual specificity tyrosine-phosphorylation-regulated kinase 2 (Homo sapiens) (UniProt Q92630); assay: Inhibition of DYRK2 assessed as residual activity at 10 uM relative to control
[5] = target: Inhibitor of nuclear factor kappa-B kinase subunit beta (Homo sapiens) (UniProt O14920); assay: Inhibition of IKKbeta assessed as residual activity at 10 uM relative to control
Sequence of Inhibitor of nuclear factor kappa-B kinase subunit beta (Homo sapiens) (O14920 whole entry): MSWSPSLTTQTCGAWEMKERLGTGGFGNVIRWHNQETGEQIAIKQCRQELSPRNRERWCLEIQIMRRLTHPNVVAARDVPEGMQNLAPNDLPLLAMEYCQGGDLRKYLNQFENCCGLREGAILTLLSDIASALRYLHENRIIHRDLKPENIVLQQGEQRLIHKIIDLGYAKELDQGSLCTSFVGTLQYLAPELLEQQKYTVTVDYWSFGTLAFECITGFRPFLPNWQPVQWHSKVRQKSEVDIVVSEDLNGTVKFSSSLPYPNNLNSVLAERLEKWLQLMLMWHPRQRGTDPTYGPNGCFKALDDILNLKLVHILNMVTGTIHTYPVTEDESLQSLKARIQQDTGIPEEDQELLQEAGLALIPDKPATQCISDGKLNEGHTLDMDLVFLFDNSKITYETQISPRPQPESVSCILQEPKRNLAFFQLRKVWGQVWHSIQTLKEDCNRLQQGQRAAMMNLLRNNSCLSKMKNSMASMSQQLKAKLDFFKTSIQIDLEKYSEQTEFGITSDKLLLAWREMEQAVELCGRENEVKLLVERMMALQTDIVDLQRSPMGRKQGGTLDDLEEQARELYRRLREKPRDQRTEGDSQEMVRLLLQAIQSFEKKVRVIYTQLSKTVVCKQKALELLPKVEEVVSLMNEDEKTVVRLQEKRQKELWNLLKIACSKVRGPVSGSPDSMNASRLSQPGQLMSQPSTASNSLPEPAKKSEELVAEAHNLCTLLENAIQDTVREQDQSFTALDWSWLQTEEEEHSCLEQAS

[6] = target: Dual specificity mitogen-activated protein kinase kinase 2 (Homo sapiens) (UniProt P36507); assay: Inhibition of MKK2 assessed as residual activity at 10 uM relative to control
[7] = target: Serine/threonine-protein kinase 26 (Homo sapiens) (UniProt Q9P289); assay: Inhibition of MST4 assessed as residual activity at 10 uM relative to control
[8] = target: RAC-alpha serine/threonine-protein kinase (Homo sapiens) (UniProt P31749); assay: Inhibition of PKBalpha assessed as residual activity at 10 uM relative to control
[9] = target: T1, Leucine-rich repeat serine/threonine-protein kinase 2 (Homo sapiens, UniProt Q5S007); assay: Inhibition of wild-type LRRK2 phosphorylation at Ser910 expressed in HEK293 cells after 90 mins by immunoblot analysis; assay type: cell-based
T1 sequence (Q5S007 whole entry): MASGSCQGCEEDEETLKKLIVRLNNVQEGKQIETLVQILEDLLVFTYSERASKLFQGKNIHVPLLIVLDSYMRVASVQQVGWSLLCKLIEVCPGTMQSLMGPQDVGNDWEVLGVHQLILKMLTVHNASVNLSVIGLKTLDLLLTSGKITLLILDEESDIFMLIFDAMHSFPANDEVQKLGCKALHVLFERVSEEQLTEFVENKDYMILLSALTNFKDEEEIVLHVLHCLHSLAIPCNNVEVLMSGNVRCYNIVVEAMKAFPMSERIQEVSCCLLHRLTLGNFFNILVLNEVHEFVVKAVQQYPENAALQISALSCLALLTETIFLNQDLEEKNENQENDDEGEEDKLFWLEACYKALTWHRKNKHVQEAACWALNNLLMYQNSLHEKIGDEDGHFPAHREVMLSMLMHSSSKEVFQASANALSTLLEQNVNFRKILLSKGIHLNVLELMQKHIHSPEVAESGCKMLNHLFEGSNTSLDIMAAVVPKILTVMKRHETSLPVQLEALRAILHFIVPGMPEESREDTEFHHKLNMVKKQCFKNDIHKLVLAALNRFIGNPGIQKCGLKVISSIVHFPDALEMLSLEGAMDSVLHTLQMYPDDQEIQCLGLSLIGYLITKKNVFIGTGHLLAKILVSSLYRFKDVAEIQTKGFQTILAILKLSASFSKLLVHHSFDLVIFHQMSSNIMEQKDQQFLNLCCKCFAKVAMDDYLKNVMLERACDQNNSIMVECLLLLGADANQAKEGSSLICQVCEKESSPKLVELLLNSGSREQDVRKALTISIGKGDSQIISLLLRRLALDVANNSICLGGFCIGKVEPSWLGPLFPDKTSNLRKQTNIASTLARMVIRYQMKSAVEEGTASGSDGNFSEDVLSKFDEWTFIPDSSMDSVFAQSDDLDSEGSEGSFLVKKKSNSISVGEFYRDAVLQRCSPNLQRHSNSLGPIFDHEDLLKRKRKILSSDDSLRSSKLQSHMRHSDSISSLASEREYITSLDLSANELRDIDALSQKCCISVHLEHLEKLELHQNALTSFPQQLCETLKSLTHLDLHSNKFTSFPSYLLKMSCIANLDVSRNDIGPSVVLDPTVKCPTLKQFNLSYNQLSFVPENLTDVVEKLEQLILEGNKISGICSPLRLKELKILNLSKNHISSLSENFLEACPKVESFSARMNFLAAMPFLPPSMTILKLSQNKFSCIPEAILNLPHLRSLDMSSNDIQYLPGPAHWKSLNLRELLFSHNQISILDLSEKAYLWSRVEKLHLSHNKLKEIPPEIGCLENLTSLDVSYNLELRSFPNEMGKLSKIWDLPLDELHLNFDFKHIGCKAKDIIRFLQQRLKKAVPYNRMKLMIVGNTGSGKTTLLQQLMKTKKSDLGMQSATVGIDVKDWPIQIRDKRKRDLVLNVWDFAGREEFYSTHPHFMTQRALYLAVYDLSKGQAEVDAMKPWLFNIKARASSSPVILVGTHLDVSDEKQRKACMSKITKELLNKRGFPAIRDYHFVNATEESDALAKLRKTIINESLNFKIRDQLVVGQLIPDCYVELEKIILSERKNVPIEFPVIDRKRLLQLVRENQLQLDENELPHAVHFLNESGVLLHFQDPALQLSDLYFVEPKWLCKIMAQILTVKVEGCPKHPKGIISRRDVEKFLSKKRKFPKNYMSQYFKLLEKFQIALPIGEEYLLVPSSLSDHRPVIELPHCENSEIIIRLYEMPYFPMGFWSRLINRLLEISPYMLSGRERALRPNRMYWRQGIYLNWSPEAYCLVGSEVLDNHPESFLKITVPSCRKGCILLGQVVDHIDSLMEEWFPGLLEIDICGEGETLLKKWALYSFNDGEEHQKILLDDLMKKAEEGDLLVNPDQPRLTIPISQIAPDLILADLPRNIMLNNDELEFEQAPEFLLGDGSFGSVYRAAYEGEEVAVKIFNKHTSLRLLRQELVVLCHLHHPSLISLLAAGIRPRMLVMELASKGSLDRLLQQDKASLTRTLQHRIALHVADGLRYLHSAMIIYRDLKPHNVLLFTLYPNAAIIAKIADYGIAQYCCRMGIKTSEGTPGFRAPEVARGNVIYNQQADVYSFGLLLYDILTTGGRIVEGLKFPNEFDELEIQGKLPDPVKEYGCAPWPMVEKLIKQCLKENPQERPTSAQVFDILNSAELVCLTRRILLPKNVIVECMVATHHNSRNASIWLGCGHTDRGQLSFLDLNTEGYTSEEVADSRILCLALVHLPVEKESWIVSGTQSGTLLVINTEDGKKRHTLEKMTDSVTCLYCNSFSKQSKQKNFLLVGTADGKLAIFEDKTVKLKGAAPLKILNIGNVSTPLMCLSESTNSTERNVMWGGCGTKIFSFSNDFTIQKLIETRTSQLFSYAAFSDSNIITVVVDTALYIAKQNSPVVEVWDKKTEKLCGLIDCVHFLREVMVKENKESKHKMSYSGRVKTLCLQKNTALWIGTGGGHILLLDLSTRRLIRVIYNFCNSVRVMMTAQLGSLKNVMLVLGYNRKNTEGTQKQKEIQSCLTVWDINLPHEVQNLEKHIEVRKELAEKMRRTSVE
How it was run: (§2)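 HEK293 cells stably expressing wild-type GFP-LRRK2 exposed to DMSO or increasing inhibitor concentrations for 90 min. Lysates immunoblotted for LRRK2 phosphorylated at Ser910 and Ser935 and for total LRRK2.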

[10] = target: T1, Leucine-rich repeat serine/threonine-protein kinase 2; assay: Inhibition of wild-type LRRK2 phosphorylation at Ser935 expressed in HEK293 cells after 90 mins by immunoblot analysis; assay type: cell-based; how it was run: as §2
[11] = system: Leucine-rich repeat serine/threonine-protein kinase 2 (Homo sapiens), Q5S007 [A2016T]; assay: Inhibition of LRRK2 A2016T mutant phosphorylation at Ser935 expressed in HEK293 cells at 1 to 3 uM after 90 mins by immunoblot analysis; assay type: cell-based
Sequence of Leucine-rich repeat serine/threonine-protein kinase 2 (Homo sapiens), Q5S007 [A2016T] (Q5S007 whole entry A2016T): as the sequence (Q5S007 whole entry) above, with A2016T counted along it

[12] = system: Plasma; assay: AUClast in Swiss albino mouse plasma at 1 mg/kg, iv; assay type: ADME, organism-based; parameters: time 0 - last, dose 1 mg/kg, route intravenous; conditions: in vivo
How it was run: (§3)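 Male Swiss Albino mice were given a single dose, either intravenous at 1 mg/kg or oral at 10 mg/kg. AUClast was measured in plasma and in brain. Half-life, plasma clearance, volume of distribution and oral bioavailability were derived from the plasma data.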

[13] = Half life in Swiss albino mouse at 1 mg/kg, iv; assay type: ADME, organism-based; parameters: dose 1 mg/kg, route intravenous; conditions: in vivo; how it was run: as §3
[14] = target: Protein kinase C alpha type (Homo sapiens) (UniProt P17252); assay: Inhibition of PKCalpha assessed as residual activity at 10 uM relative to control
[15] = target: MAP kinase-activated protein kinase 5 (Homo sapiens) (UniProt Q8IW41); assay: Inhibition of PRAK assessed as residual activity at 10 uM relative to control
[16] = target: Proto-oncogene tyrosine-protein kinase Src (Homo sapiens) (UniProt P12931); assay: Inhibition of Src assessed as residual activity at 10 uM relative to control
[17] = target: Angiopoietin-1 receptor (Homo sapiens) (UniProt Q02763); assay: Inhibition of TIE2 assessed as residual activity at 10 uM relative to control; how it was run: as §1
Sequence of Angiopoietin-1 receptor (Homo sapiens) (Q02763 whole entry): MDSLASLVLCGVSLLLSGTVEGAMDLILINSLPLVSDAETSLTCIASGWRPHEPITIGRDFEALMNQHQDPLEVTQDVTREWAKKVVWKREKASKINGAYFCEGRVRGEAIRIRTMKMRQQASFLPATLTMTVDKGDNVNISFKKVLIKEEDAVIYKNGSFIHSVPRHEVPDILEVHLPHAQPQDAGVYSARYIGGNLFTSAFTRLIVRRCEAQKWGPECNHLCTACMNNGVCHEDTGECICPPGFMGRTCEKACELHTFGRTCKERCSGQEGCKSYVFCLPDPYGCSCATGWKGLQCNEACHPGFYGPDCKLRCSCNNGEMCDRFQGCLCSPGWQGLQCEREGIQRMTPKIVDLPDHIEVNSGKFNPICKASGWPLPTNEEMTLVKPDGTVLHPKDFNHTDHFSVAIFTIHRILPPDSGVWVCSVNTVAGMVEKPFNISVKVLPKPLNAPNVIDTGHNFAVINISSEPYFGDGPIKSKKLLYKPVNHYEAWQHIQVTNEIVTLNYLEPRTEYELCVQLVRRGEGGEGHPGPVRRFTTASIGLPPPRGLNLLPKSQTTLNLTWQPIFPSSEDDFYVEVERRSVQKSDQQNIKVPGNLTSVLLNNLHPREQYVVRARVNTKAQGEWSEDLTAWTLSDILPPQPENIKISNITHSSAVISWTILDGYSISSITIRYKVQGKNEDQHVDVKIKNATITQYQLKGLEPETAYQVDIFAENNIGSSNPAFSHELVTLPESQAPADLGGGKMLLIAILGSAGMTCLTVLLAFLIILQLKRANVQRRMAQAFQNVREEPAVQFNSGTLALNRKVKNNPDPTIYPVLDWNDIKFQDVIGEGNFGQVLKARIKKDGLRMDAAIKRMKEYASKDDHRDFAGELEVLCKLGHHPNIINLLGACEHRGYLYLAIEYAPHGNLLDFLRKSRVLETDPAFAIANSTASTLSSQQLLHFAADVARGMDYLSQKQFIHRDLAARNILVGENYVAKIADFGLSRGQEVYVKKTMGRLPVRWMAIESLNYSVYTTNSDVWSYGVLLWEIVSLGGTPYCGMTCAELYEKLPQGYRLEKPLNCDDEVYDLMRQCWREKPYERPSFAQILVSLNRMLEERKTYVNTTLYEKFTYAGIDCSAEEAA

[18] = target: Tau-tubulin kinase 1 (Homo sapiens) (UniProt Q5TCY1); assay: Inhibition of TTBK1 assessed as residual activity at 10 uM relative to control; how it was run: as §1
[19] = system: Mus musculus; assay: Inhibition of LRRK2 phosphorylation at Ser935 in C57BL/6 mouse kidney at 50 mg/kg, po administered for 8 hrs followed by 2 hrs dosing; assay type: functional, organism-based; parameters: dose 50 mg/kg
How it was run: (§4)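 Mice were dosed by oral gavage at 10 or 50 mg/kg. Brain, spleen and kidney were collected. Endogenous LRRK2 was resolved by SDS–PAGE and blotted with phospho-specific antibodies to Ser910 and Ser935 and with an antibody to total LRRK2.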

[20] = system: Mus musculus; assay: Inhibition of LRRK2 phosphorylation at Ser935 in C57BL/6 mouse kidney at 10 mg/kg, po administered for 8 hrs followed by 2 hrs dosing; assay type: functional, organism-based; parameters: dose 10 mg/kg; how it was run: as §4
[21] = system: Mus musculus; assay: Inhibition of LRRK2 phosphorylation at Ser910 in C57BL/6 mouse spleen at 10 mg/kg, po administered for 8 hrs followed by 2 hrs dosing; assay type: functional, organism-based; parameters: dose 10 mg/kg; how it was run: as §4
[22] = target: Cyclin-dependent kinase 2/cyclin A (Homo sapiens) (UniProt P24941+P20248+P78396); assay: Inhibition of CDK2-Cyclin A assessed as residual activity at 10 uM relative to control; assay type: protein-complex assay
[23] = target: Eukaryotic elongation factor 2 kinase (Homo sapiens) (UniProt O00418); assay: Inhibition of EF2K assessed as residual activity at 1 uM relative to control
How it was run: (§5)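 Standard radioactivity-based enzymatic assays were run across a 124-kinase panel (Dundee profiling), with compound at 1 µM. Kinase activity was expressed relative to control.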

[24] = target: Glycogen synthase kinase-3 beta (Homo sapiens) (UniProt P49841); assay: Inhibition of GSK3b assessed as residual activity at 1 uM relative to control; how it was run: as §5
[25] = target: Receptor tyrosine-protein kinase erbB-4 (Homo sapiens) (UniProt Q15303); assay: Inhibition of HER4 assessed as residual activity at 1 uM relative to control; how it was run: as §5
[26] = target: Maternal embryonic leucine zipper kinase (Homo sapiens) (UniProt Q14680); assay: Inhibition of MELK assessed as residual activity at 1 uM relative to control
[27] = target: Dual specificity mitogen-activated protein kinase kinase 6 (Homo sapiens) (UniProt P52564); assay: Inhibition of MKK6 assessed as residual activity at 1 uM relative to control
[28] = target: Mitogen-activated protein kinase 14 (Homo sapiens) (UniProt Q16539); assay: Inhibition of p38alpha MAPK assessed as residual activity at 1 uM relative to control; how it was run: as §1
[29] = target: Serine/threonine-protein kinase pim-3 (Homo sapiens) (UniProt Q86V86); assay: Inhibition of PIM3 assessed as residual activity at 1 uM relative to control
[30] = Inhibition of CK2 assessed as residual activity at 1 uM relative to control
[31] = target: Protein-tyrosine kinase 6 (Homo sapiens) (UniProt Q13882); assay: Inhibition of BRK assessed as residual activity at 1 uM relative to control
[32] = Inhibition of CK1 assessed as residual activity at 1 uM relative to control
[33] = target: Serine/threonine-protein kinase PLK1 (Homo sapiens) (UniProt P53350); assay: Inhibition of PLK1 assessed as residual activity at 1 uM relative to control

Sequence of Ribosomal protein S6 kinase beta-1 (Homo sapiens) (P23443 whole entry, looked up): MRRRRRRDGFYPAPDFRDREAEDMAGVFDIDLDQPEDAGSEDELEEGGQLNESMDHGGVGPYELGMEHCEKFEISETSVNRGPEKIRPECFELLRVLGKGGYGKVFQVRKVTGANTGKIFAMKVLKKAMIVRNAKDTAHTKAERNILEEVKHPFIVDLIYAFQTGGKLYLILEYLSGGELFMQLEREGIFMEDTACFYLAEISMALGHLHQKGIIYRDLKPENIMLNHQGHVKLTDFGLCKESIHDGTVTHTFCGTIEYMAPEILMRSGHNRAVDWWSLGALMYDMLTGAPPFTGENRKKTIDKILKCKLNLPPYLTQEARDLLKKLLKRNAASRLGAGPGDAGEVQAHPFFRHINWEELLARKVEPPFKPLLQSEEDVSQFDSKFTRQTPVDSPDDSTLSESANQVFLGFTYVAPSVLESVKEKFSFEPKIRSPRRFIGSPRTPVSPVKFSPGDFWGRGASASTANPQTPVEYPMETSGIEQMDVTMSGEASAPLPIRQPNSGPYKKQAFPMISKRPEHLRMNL

Question: Which results are given for `COc1cc(N2CCC(N3CCN(C)CC3)CC2)ccc1Nc1ncc(Cl)c(Nc2ccccc2S(=O)(=O)C(C)C)n1` [TAE-684]?
Answer: Activity [1]: 99%; Activity [2]: 73%; Activity [3]: 79%; Activity [4]: 106%; Activity [5]: 107%; Activity [6]: 30%; Activity [7]: 55%; Activity [8]: 109%; inhibition [9]: Dose-dependent effect; inhibition [10]: Dose-dependent effect; inhibition [11]: Active; AUClast [12]: 772 ng·h/mL; half-life [13]: 11.3 h; Activity [14]: 122%; Activity [15]: 110%; Activity [16]: 20%; Activity [17]: 5%; Activity [18]: 101%; inhibition [19]: Active; inhibition [20]: Active; inhibition [21]: Active; Activity [22]: 38%; Activity [23]: 96%; Activity [24]: 104%; Activity [25]: 36%; Activity [26]: 71%; Activity [27]: 90%; Activity [28]: 88%; Activity [29]: 106%; Activity [30]: 75%; Activity [31]: 5%; Activity [32]: 102%; Activity [33]: 38%
